According to PMC9056854 (RSC Advances, 2020):

Test: Thermal denaturation study
Type: physicochemical
Conditions: 3 μM duplex, 10 mM sodium phosphate (pH 7.0), 100 mM NaCl; relative to siRNA 1
Summary of the method: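 UV melting of duplexes at 3 μM in 10 mM sodium phosphate (pH 7.0) with 100 mM NaCl, heated at 0.5 °C min−1. ΔTm is the Tm of the peptide-conjugated duplex minus the Tm of the unmodified duplex.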

## 5′-GGCCUUUCACUACUCCUACTTR^E-R8G7-3′ [siRNA 2]
  ΔTm [Tm(siRNAmod) − Tm(siRNAunmod)]: +0.9 °C

## 5′-GGCCUUUCACUACUCCUACTTR^E-R8A7-3′ [siRNA 3]
  ΔTm [Tm(siRNAmod) − Tm(siRNAunmod)]: +0.5 °C
